E coli WT exp: E. coli BW25113 growth inhibition, expanded screen. OD600 absorbance. growth inhibition, % at 100 µM. hit rate 0.15% among 98,000. AID 710;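 active = growth inhibition above about 50% at one test dose, limit read from the data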;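 note: growth measured after 20 h incubation at 37 °C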
WNV NS2B-NS3 inh: WNV NS2B-NS3 proteinase inhibition. WNV NS2B-NS3 protease, fluorogenic substrate Ex360/Em465; stronger effect = lower value. hit rate 0.18% among 65,000. P06935. z-score (no concentration beside the values); in the data active = z-score below about -3
M1 agonist: activates the M1 muscarinic receptor; B-score at 10 µM; CHO-M1 cells, Fluo-4 calcium fluorescence, agonist mode; stronger effect = higher value; hit rate 3% among 64,000;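 active = fluorescence rise, raw or as B-score row- and column-corrected plate score, outside the 99.7% band of its plate's samples, either direction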
M1 antag: antagonists of rat M1 muscarinic receptor. B-score at 10 µM. AID 628. P08482. CHO-M1 cells, Fluo-4 calcium, ACh EC80 antagonist mode; stronger effect = lower value. hit rate 3.4% among 64,000;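 active = calcium fluorescence response, raw or row-and-column corrected B-score, differing from the plate sample mean either way at a set confidence level, mostly lower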
Target sequence (P08482 whole entry, looked up): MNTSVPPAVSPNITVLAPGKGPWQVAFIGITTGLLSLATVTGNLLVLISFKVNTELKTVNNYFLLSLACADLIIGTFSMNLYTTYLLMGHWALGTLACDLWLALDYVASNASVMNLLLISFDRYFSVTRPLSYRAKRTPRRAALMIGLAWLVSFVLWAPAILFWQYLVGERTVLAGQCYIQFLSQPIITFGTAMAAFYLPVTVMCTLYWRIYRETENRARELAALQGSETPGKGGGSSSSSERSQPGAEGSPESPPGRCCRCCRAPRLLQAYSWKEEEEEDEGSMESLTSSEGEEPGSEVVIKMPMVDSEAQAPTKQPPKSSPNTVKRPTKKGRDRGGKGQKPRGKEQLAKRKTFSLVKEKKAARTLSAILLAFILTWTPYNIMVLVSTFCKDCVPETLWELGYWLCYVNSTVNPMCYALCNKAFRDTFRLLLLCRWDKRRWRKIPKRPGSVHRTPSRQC
AP ELISA ortho: alternative pathway complement inhibition, orthogonal assay. Human serum alternative complement pathway, LPS-coated ELISA, C3 deposition; tested in compound mixtures. inhibition, % at 5 µM. hit rate 0.08% among 62,000. AID 1235;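 active = inhibition above 30% in each of the two pooled mixtures holding the compound, so the lower value exceeds 30%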
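Test system: human serum complement alternative pathway, C3 deposition onto LPS / Medium: Mg2+-EGTA GVB++ buffer containing human serum at 1:15 dilution / Probe or stimulus: Plate-bound LPS / Times: 1 h at 37 °C / Signal: ELISA with HRP anti-human C3 antibody, TMB substrate, absorbance 450 nm / Measure: percent inhibition / Repeats: two pool placements per compound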
Ecoli tolC: E. coli tolC mutant growth inhibition; E. coli BW25113 tolC mutant growth, OD615; growth inhibition, % at 10 µM (by protocol); hit rate 2.2% among 65,000; AID 573;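 active = growth inhibition at or above a cutoff equal to the mean over every tested compound plus 3 SD, cut at about 60% in these data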;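 note: growth measured after 20 h incubation at 37 °C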
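test system = E. coli BW25113 ΔtolC::kan bacteria | medium = LB with kanamycin 50 µg/mL | signal = OD at 615 nm | schedule = 37 °C, 20 h exposure | evaluation = % inhibition of E. coli growth | compound dosing = one dose of 10 µM final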
M1 antag conf: confirmation of rat M1 muscarinic receptor antagonists. shares compounds with M1 antag. hit rate 43% among 1,700. CHO-M1 cells, Fluo-4 calcium, ACh EC80 antagonism; stronger effect = lower value. calcium response (max-min fluorescence) at 10 µM;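 active = calcium response below the same-plate mean of wells given acetylcholine alone at its 80%-effect dose, minus 3 SD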
mGluR4 antag: selectivity test for M1 antagonists: human mGluR4 receptor; fluorescence response (max-min) at 10 µM; shares compounds with M1 antag; hit rate 0.9% among 1,700; CHO-mGluR4 calcium flux, Fluo-4 fluorescence, glutamate EC80; stronger effect = lower value;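 active = fluorescence response below the plate's average for near-maximal glutamate wells, less 3 SD of those wells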;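 note: raw unnormalized fluorescence span taken in the window right after glutamate addition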
A number is an active result; n = inactive; x = not tested or not shown. Rows were chosen to be rich in hits. Some 5.2% of all compounds tested hit in one or more screens of this group.

SMILES	E coli WT exp	WNV NS2B-NS3 inh	M1 agonist	M1 antag	AP ELISA ortho	Ecoli tolC	M1 antag conf	mGluR4 antag
COc1ccc2nc(NC(=O)C(NS(=O)(=O)c3cccc4nsnc34)C(C)C)sc2c1 (stereo not given)	n	x	x	x	x	x	x	x
CCc1c(C)nc2ncnn2c1N1CCCC(C(=O)Nc2cc(F)ccc2C)C1 (stereo not given)	n	x	x	x	x	x	x	x
COc1cccc(C2=NOC(C(=O)Nc3ccccc3SC)C2)c1 (stereo not given)	n	x	x	x	x	x	x	x
Cc1onc(-c2ccccc2)c1C(=O)N1CC(C)OC(C)C1 (stereo not given)	n	n	n	n	n	n	x	x
COCCN(C(=O)COc1ccccc1)c1nnc(-c2cccnc2)s1	n	n	n	-2.7	n	n	n	n
N=c1n(CCN2CCCCC2)c2ccccc2n1CC(O)COc1ccccc1 (stereo not given)	n	n	n	n	n	n	x	x
COC(=O)c1cc(C#N)c(Oc2ccccc2OC)nc1C	n	x	x	x	x	x	x	x
O=C(N1CCN(CCO)CC1)N1c2ccccc2C=Cc2ccccc21	n	n	n	-3.2	n	n	437	n
CCN(CC)CCCn1c(C)cc2c(c1=O)C(c1cccc(Cl)c1)C(C#N)=C(N)O2 (stereo not given)	n	n	n	-4.9	x	n	n	n
CCCc1nc2oc3c(NCCN(C)C)ncnc3c2c2c1CCCC2	n	n	n	-6.4	n	x	n	n
CC(=O)Nc1ccc(S(=O)(=O)N2CCN(c3nc(NC4CCCC4)c4ccccc4n3)CC2)cc1	n	n	n	-2.8	n	n	514	n
CCCN(CCO)Cc1ccc2ccccc2c1	n	x	x	x	x	x	x	x
COc1cccc(CN2C(=O)CCC2(C)C(=O)NC2CCCCC2)c1 (stereo not given)	n	n	n	-3.5	n	n	n	n
O=C(COC(=O)c1ccc[nH]c1=O)NCC1CCCO1 (stereo not given)	n	n	n	n	n	n	x	x
CCOC(=O)C1CCCN(C(=O)CN2C(=O)C(CC)Oc3ccc(C)cc32)C1 (stereo not given)	n	n	n	n	n	n	x	x
COc1ccc(NC(=O)C2CC(=O)OC2(C)C)cc1 (stereo not given)	n	n	n	n	n	n	x	x
O=C(CSc1ncn[nH]1)N1CCN(c2nnc(-c3ccccc3)c3ccccc23)CC1	n	n	n	-2.9	n	n	497	n
Cc1c(NC2=C(Cl)C(=O)N(c3ccccc3)C2=O)c(=O)n(-c2ccccc2)n1C	n	n	n	-6.3	n	n	151	n
Cn1c(=O)[nH]c(=O)c2c1nc(SCCN1CCCCC1)n2Cc1ccccc1	n	n	n	-3.8	x	n	530	n
CCOCC(=O)N1CCCC(C(=O)OCC)C1 (stereo not given)	n	n	n	n	n	n	x	x
Cn1c(-c2ccc(F)cc2)cnc1NCc1ccc(C#N)cc1	n	n	n	-3.4	n	n	n	n
CCNc1nc(NC(C)C)nc(Oc2ccc(OCCOc3ccc(C)cc3)nn2)n1	n	n	n	n	n	n	x	x
CC1=NC(Nc2nc(C)c3ccccc3n2)=NC(C)(C)C1	n	n	n	-9.63	n	n	224	n
CCCS(=O)(=O)N1CCC(C(=O)NCCN2CCC(Cc3ccccc3)CC2)CC1	n	n	n	-4.6	n	n	467	n
Cc1cc(C(=O)Nc2sc3c(c2C#N)CCCCC3)cs1	n	n	n	n	n	n	x	x
SMILES	E coli WT exp	WNV NS2B-NS3 inh	M1 agonist	M1 antag	AP ELISA ortho	Ecoli tolC	M1 antag conf	mGluR4 antag
CCCCS/C(=C(/C#N)C(N)=O)c1cc2c([nH]1)CCCC2	n	n	n	-6	n	n	140	n
CN1C(=S)SC(/[N+]([O-])=C\c2cccs2)C1(C)C (stereo not given)	n	n	n	-8	n	n	n	n
CC(C)(C#CCN1CCCC1)OCCC#N	n	n	n	n	n	n	x	x
CCn1c(=O)c(C(=O)Nn2c(C)nc3ccccc3c2=O)c(O)c2ccccc21	n	n	n	-14	n	91	n	n
Cn1c(N)c(C(=O)COC(=O)C2(c3cccc(F)c3)CCCC2)c(=O)n(C)c1=O	n	n	n	-2.8	n	n	n	n
Cn1c(=O)[nH]c(=O)c2c1nc(SCCN1CCCCC1)n2CCCc1ccccc1	n	n	n	-3.8	n	n	n	n
Cc1ccc(C(=O)C(OC(=O)CN2C(=O)c3ccccc3C2=O)c2ccccc2)cc1C (stereo not given)	n	x	x	x	x	x	x	x
O=C(O)c1cc(-c2cccs2)nc2cc3c(cc12)OCCO3	n	n	n	-0.77	n	n	n	n
Cn1c(-c2ccc3c(c2)OCO3)cnc1NCc1ccc(Cl)cc1	n	n	n	-6.6	n	n	358	n
CN(C)C(CNc1nnnn1-c1ccccc1)c1ccco1 (stereo not given)	n	n	n	-0.786	n	n	n	n
Cc1ccc2cc(C#N)c(N3CCCC3)nc2c1C	n	n	n	n	n	n	x	x
CCOC(=O)c1c(C)n(C)c2c(C)cc(O)c(OC(C)=O)c12	n	n	n	n	n	n	x	x
COC(=O)c1ccc(CSc2nc(C)nc3c2c(=O)n(C)c(=O)n3C)o1	n	n	n	-2.04	n	n	500	n
O=C(C1CCCCC1)N(Cc1nc2sc3c(c2c(=O)[nH]1)CCCC3)Cc1cccs1	n	n	n	n	n	n	x	x
Cc1nc2c(n1C1CCCCC1)C(=O)c1ccccc1C2=O	n	x	x	x	x	x	x	x
Cc1ccc(S(=O)(=O)Cc2ccc(C(=O)N3CCN(c4cc(C)ccc4C)CC3)o2)cc1	n	n	n	n	n	n	x	x
O=C(CCC1CCCCC1)Nc1ccc(S(=O)(=O)Nc2nccs2)cc1	n	x	x	x	x	x	x	x
CC1CCN(C(=O)c2cc3ccccc3o2)CC1	n	n	n	n	n	n	x	x
CCC(c1nnnn1CCc1ccccc1)N1CCN(c2ccc(OC)cc2)CC1 (stereo not given)	n	n	n	n	n	n	x	x
O=C(CCSc1ccc(Cl)c(Cl)c1)NC12CC3CC(CC(C3)C1)C2	n	x	x	x	x	x	x	x
CC(CN1CCCCC1)OC(=O)c1cc2ccccc2o1 (stereo not given)	n	n	n	-4.7	n	n	296	n
Cc1ccc(Cn2c(SCCN3CCCCC3)nc3c2c(=O)[nH]c(=O)n3C)cc1	n	n	n	-1.9	n	n	457	n

Assay outcomes as filed in PubChem.
